From ChEMBL document CHEMBL4014305, “Anti-leishmanial and cytotoxic activities of amino acid-triazole hybrids: Synthesis, biological evaluation, molecular docking and in silico physico-chemical properties” (Bioorg Med Chem Lett, 2017)

Experiments:
Leishmania donovani = test: Antileishmanial activity against Leishmania donovani Dd8 promastigote forms after 48 hrs by neubauer hemocytometer method; format: functional; conditions: for IC50: Dd8, 48 h
Outline: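 Promastigotes of L. donovani Dd8 strain exposed 48 h to increasing concentrations of test agent; percent viability scored, IC50 derived.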

[1] = Selectivity index, ratio of IC50 for human PMA-differentaited THP1 cells to IC50 for promastigote form of Leishmania donovani Dd8; format: toxicity; conditions: PMA-differentiated THP1 cells, read-out: Ratio IC50
Outline: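 Ratio of IC50 against THP-1 macrophages (normal cells) to IC50 against L. donovani promastigotes.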

THP-1 [2] = test: Cytotoxicity against human PMA-differentaited THP1 cells after 24 hrs by MTT assay; format: cell-based; conditions: THP-1, 24 h
THP-1 [3] = test: Cytotoxicity against human PMA-differentaited THP1 cells assessed as cell viability at 100 uM after 24 hrs by MTT assay; format: cell-based; conditions: thp-1, 24 h

| Structure (SMILES) | IC50 (Leishmania donovani) | selectivity ratio [1] | IC50 (THP-1 [2]) | Activity (Leishmania donovani) | Activity (THP-1 [3]) |
| --- | --- | --- | --- | --- | --- |
| N[C@@H](Cc1c[nH]c2ccccc12)C(=O)OCc1cn(-c2ccc(F)cc2)nn1 | 151 µM | 2.32 | 352 µM |  |  |
| N[C@@H](Cc1ccccc1)C(=O)OCc1cn(-c2ccc(Cl)cc2)nn1 | 132 µM | 2.94 | 389 µM |  |  |
| N[C@@H](Cc1c[nH]c2ccccc12)C(=O)OCc1cn(-c2ccccc2)nn1 | 138 µM | 1.39 | 191 µM |  |  |
| Cc1ccc(-n2cc(COC(=O)[C@@H](N)Cc3c[nH]c4ccccc34)nn2)cc1 | 99.4 µM | 2.95 | 293 µM |  |  |
| N[C@@H](Cc1c[nH]c2ccccc12)C(=O)OCc1cn(-c2ccc(Cl)cc2)nn1 | 129 µM | 2.46 | 317 µM |  |  |
| COc1ccc(-n2cc(COC(=O)[C@@H](N)Cc3c[nH]c4ccccc34)nn2)cc1 | 94.5 µM | 2.06 | 195 µM | Dose-dependent effect | Non-Toxic |
| N[C@@H](Cc1c[nH]c2ccccc12)C(=O)OCc1cn(-c2ccc([N+](=O)[O-])cc2)nn1 | 119 µM | 1.47 | 174 µM |  |  |
| CCCCCCCCCCCCCCCCOP(=O)([O-])OCC[N+](C)(C)C [MILTEFOSINE] | 27.1 µM | 1.99 | 54.1 µM |  |  |
| N[C@@H](Cc1ccccc1)C(=O)OCc1cn(-c2ccc([N+](=O)[O-])cc2)nn1 | 171 µM | 1.05 | 180 µM |  |  |
| Cc1ccc(-n2cc(COC(=O)[C@@H](N)Cc3ccccc3)nn2)cc1 | 88.8 µM | 3.28 | 292 µM | Dose-dependent effect | Non-Toxic |
| COc1ccc(-n2cc(COC(=O)[C@@H](N)Cc3ccccc3)nn2)cc1 | 144 µM | 1.8 | 260 µM |  |  |

Second part, led by results:

| IC50 (Leishmania donovani) | Structure (SMILES) | selectivity ratio [1] | IC50 (THP-1 [2]) | Activity (Leishmania donovani) | Activity (THP-1 [3]) |
| --- | --- | --- | --- | --- | --- |
| 163 µM | N[C@@H](Cc1ccccc1)C(=O)OCc1cn(-c2ccccc2)nn1 | 3.09 | 504 µM |  |  |
| 104 µM | COc1ccc(-n2cc(COC(=O)[C@@H]3CCCN3)nn2)cc1 | 2.11 | 218 µM |  |  |
| 122 µM | O=C(OCc1cn(-c2ccc(F)cc2)nn1)[C@@H]1CCCN1 | 2.54 | 309 µM |  |  |
| 175 µM | Cc1ccc(-n2cc(COC(=O)[C@@H]3CCCN3)nn2)cc1 | 2.4 | 421 µM |  |  |
| 157 µM | O=C(OCc1cn(-c2ccc(Cl)cc2)nn1)[C@@H]1CCCN1 | 2.2 | 346 µM |  |  |
| 133 µM | N[C@@H](Cc1ccccc1)C(=O)OCc1cn(-c2ccc(F)cc2)nn1 | 1.48 | 196 µM |  |  |
| 96.9 µM | O=C(OCc1cn(-c2ccccc2)nn1)[C@@H]1CCCN1 | 8.05 | 780 µM | Dose-dependent effect | Non-Toxic |
| 189 µM | O=C(OCc1cn(-c2ccc([N+](=O)[O-])cc2)nn1)[C@@H]1CCCN1 | 1.82 | 344 µM |  |  |
